Measured values published in ChEMBL document CHEMBL1255315, “The hepatitis C virus replicon presents a higher barrier to resistance to nucleoside analogs than to nonnucleoside polymerase or protease inhibitors” (Antimicrob Agents Chemother, 2008).

Legend:
[1] = tested on: Hepatitis C virus; experiment: Antiviral activity against HCV infected in human assessed as log reduction in viral load at 4500 […] BID; format: functional, Hepacivirus hominis
[2] = tested on: Hepatitis C virus; experiment: Antiviral activity against HCV infected in human assessed as log reduction in viral load at 800 […] SID; format: functional, Hepacivirus hominis
[3] = tested on: Hepatitis C virus; experiment: Antiviral activity against HCV subtype 1b infected in human HuH7 cells assessed as number of resistant colonies formed at 15 times EC50 after 3 weeks; format: functional, Hepacivirus hominis, genotype 1b, Huh-7
Summary of the method: (§1)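 Huh7 cells stably carrying a GT 1b subgenomic neoR replicon, seeded at 1 × 10^5 cells/well with 0.5 mg/ml G418, were exposed to one or two inhibitors at multiples of EC50 (from the 3-day Con1 2209-23 luciferase assay). Medium was changed twice weekly, with a 1:4 split at ~95% confluence. After 3 weeks, cells were formaldehyde-fixed and crystal violet-stained, and colonies were counted.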

[4] = tested on: Hepatitis C virus; experiment: Antiviral activity against Hepatitis C virus subtype 1b Con1 infected in human HuH7 cells after 3 days by luciferase reporter gene assay; format: functional, organism-based, Hepacivirus hominis; details: Con1, Huh-7, 72 h
Summary of the method: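 Huh7-derived 2209-23 cells stably carrying a GT 1b Con1 subgenomic replicon encoding Renilla luciferase, incubated with compound for 3 days. The EC50 is the concentration that reduces reporter luciferase activity by 50% versus untreated controls. Values are reported as mean ± SD over repeated experiments, with the number of experiments differing by compound.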

[5] = tested on: Hepatitis C virus; experiment: Antiviral activity against HCV genotype 1 infected in human assessed as log reduction in viral load at 750 mg administered every 8 hrs for 14 days
[6] = Cytotoxicity against human HuH7 cells; format: cell-based, Huh-7
Summary of the method: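 Viability of the stable GT 1b Con1 replicon cells was measured by MTT or WST-1 assay to give CC50, the 50% cytotoxic concentration. The number of experiments matched the EC50 determinations, and values are reported as mean ± SD.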

[7] = tested on: Hepatitis C virus; experiment: Antiviral activity against HCV subtype 1b infected in human HuH7 cells assessed as number of resistant colonies formed at 10 times EC50 after 3 weeks; format: functional, Hepacivirus hominis, genotype 1b, Huh-7; summary of the method: as §1
[8] = tested on: Hepatitis C virus; experiment: Antiviral activity against HCV infected in human assessed as log reduction in viral load measured on day 4 postdose; format: functional, Hepacivirus hominis

| EC50 [4] [nM] | Compound | CC50 [6] [nM] | further results |
| --- | --- | --- | --- |
|  | CC(C)C(=O)OC[C@@]1(N=[N+]=[N-])O[C@@H](n2ccc(N)nc2=O)[C@H](OC(=O)C(C)C)[C@@H]1OC(=O)C(C)C [BALAPIRAVIR] |  | FC [1]: 3.7 |
|  | CC(C)[C@H](N)C(=O)O[C@@H]1[C@@H](CO)O[C@@H](n2ccc(N)nc2=O)[C@]1(C)O [VALOPICITABINE] |  | FC [2]: 1.2 |
| 610 | C[C@@]1(F)[C@H](O)[C@@H](CO)O[C@H]1n1ccc(N)nc1=O | > 100000 |  |
| 1230 | C[C@@]1(O)[C@H](O)[C@@H](CO)O[C@H]1n1ccc(N)nc1=O | > 100000 |  |
| 1280 | [N-]=[N+]=N[C@]1(CO)O[C@@H](n2ccc(N)nc2=O)[C@H](O)[C@@H]1O [4'-AZIDOCYTIDINE] | > 100000 |  |

| Compound | EC50 [4] [nM] | CC50 [6] [nM] | further results |
| --- | --- | --- | --- |
| CCC[C@H](NC(=O)[C@@H]1[C@H]2CCC[C@H]2CN1C(=O)[C@@H](NC(=O)[C@@H](NC(=O)c1cnccn1)C1CCCCC1)C(C)(C)C)C(=O)C(=O)NC1CC1 [TELAPREVIR] | 560 | 26700 | Activity [3]: 93; Activity [5]: > 4 log10IU/ml |
| CNC(=O)c1c(-c2ccc(F)cc2)oc2cc(N(CCO)S(C)(=O)=O)c(C3CC3)cc12 [NESBUVIR] | 17 | > 100000 | Activity [7]: 60; Activity [3]: 36; FC [8]: 1.4 |
